Measured values from different studies.
Each line is one published result; the experiments were not run side by side.
Target: Insulin receptor-related protein (INSRR, Homo sapiens, UniProt P14616)

Compound	read-out	mode	method	tested at	measurement	result
CC(=O)c1c(NS(C)(=O)=O)c2cc(-c3ccc(Cl)cc3)c(-c3ccc(Cl)cc3Cl)nc2n(C)c1=O	cell-free assay		competition with immobilised ligand	1 µM	remaining binding	93%
O=C1Nc2ccc(Cl)cc2C1=Cc1cc(Cl)c(O)c(Cl)c1	cell-free assay			0.5 µM	remaining signal	100%
CCCOc1ccc(OC)c(F)c1C(=O)c1ccc(C(=O)N[C@@H]2CNC[C@H]2NC(=O)c2ccc3[nH]ncc3c2)cc1	enzyme activity	inhibitor		10 µM	remaining activity	87%
CC(C)CC(=O)N1CCc2nc(-c3ccc(Br)cc3)nc(N(C)Cc3ccccc3)c2C1	cell-free assay		competition with immobilised ligand	0.1 µM	remaining binding	100%
CCN(CC)CCNC(=O)c1c(C)[nH]c(/C=C2\C(=O)Nc3ccc(F)cc32)c1C	enzyme activity	inhibitor		0.3 µM	inhibition	25%
O=C(O)[C@@H]1[C@@H](Cn2nnc3ccccc3c2=O)CC[C@H]1C(=O)c1ccc(OCCC2CCOCC2)cc1	cell-free assay		competition with immobilised ligand	1 µM	remaining binding	100%
Nc1nc(Nc2ccccc2)sc1C(=O)c1c(F)cccc1F	enzyme activity	inhibitor		10 µM	remaining activity	24%
O=C(NC[C@@H]1[C@H]2CN(C(=O)OCc3cc(C(F)(F)F)cc(C(F)(F)F)c3)C[C@@H]12)c1ccc2[nH]nnc2c1	cell-free assay		competition with immobilised ligand	1 µM	remaining binding	83%
O=C(Nc1cnn(-c2csc(C(=O)NC3COC3)c2)c1)Nc1c(F)cccc1Cl	enzyme activity	inhibitor		5 µM	remaining activity	75.9%
CN(C)CC#Cc1ccc(OCCCc2sc(N3CCc4cccc(C(=O)Nc5nc6ccccc6s5)c4C3)nc2C(=O)O)c(F)c1	cell-free assay		competition with immobilised ligand	1 µM	remaining binding	90%
CC(C)(C)C(=O)c1sc(NC2CCCCC2)nc1N	enzyme activity	inhibitor		10 µM	remaining activity	93%
CC1=C(C#N)C(c2ccc3c(c2)c(NC(=O)c2ccccc2C)nn3C)C(C#N)=C(C)N1	cell-free assay		competition with immobilised ligand	1 µM	remaining binding	100%
CCCS(=O)(=O)Nc1ccc(F)c(C(=O)c2c[nH]c3ncc(-c4ccc(Cl)cc4)cc23)c1F	enzyme activity	inhibitor		1 µM	inhibition	< 10%
CC(C)(C)c1nc2c(s1)c1nc(N)ncc1c1ccc(NS(=O)(=O)c3c(F)cccc3F)c(F)c12	enzyme activity	inhibitor	radiometric	1 µM	remaining activity	107%
Cc1cc(NC(=O)c2cccc3cc(-c4cccc5[nH]nc(N)c45)ccc23)ccc1F	enzyme activity	inhibitor		0.1 µM	activity vs control	106%
CCN(CC)c1ccc(C2=NNC(=O)CC2C)cc1[N+](=O)[O-] (stereo not shown)	enzyme activity	inhibitor		10 µM	remaining activity	97%
CCOC(=O)c1cc2cc(-c3cc(C(=O)NCc4ccc(C(=O)O)cc4)nn3C)ccc2[nH]1	cell-free assay		competition with immobilised ligand	0.1 µM	remaining binding	77%
Cn1c(=O)n(-c2ccc(C(C)(C)C#N)cc2)c2c3cc(-c4cnc5ccccc5c4)ccc3ncc21	enzyme activity	inhibitor		10 µM	remaining activity	80%
Cc1sc(C(=O)NC2COC2)cc1-n1cc(NC(=O)Nc2c(F)cccc2Cl)cn1	enzyme activity	inhibitor		10 µM	remaining activity	71.9%
FC(F)c1nc2ccccc2n1-c1nc(N2CCOCC2)nc(N2CCOCC2)n1	enzyme activity	inhibitor		10 µM	remaining activity	88%
CNC(=O)c1cc(Oc2ccc(NC(=O)Nc3ccc(Cl)c(C(F)(F)F)c3)cc2)ccn1	enzyme activity	inhibitor		10 µM	inhibition	8%
CC(=O)N1CCC(c2ccc(C(=O)NC(=N)N)cc2C(F)(F)F)CC1	cell-free assay		competition with immobilised ligand	1 µM	remaining binding	100%
Cc1ccc(C(=O)Nc2ccc(CN3CCN(C)CC3)c(C(F)(F)F)c2)cc1C#Cc1cnc2cccnn12	cell-free assay			23.5 nM	remaining signal	100%
Cc1ccc(Nc2nccc(N(C)c3ccc4c(C)n(C)nc4c3)n2)cc1S(N)(=O)=O	enzyme activity	inhibitor		0.3 µM	inhibition	-22%
COc1cc(/C=C/C(=O)CC(=O)/C=C/c2ccc(O)c(OC)c2)ccc1O	enzyme activity	inhibitor		1 µM	activity vs control	84%
COc1ccc(COc2ccc(Cc3cnc(N)nc3N)cc2OC)cc1	cell-free assay			0.5 µM	remaining signal	99.4%
COc1cc(Nc2cnc(C#N)c(O[C@H](C)CN(C)C)n2)ncc1-c1cnn(C)c1	enzyme activity	inhibitor	radiometric	10 µM	remaining activity	89%
COc1cc2ncnc(Nc3ccc(Oc4ccccc4)cc3C)c2cc1OC	enzyme activity	inhibitor		1 µM	inhibition	3%
